CRFBP-R2 block – antagonists of CRF-binding protein/CRF-R2 receptor complex | HEK293 CRF-R2/CRF-BP, CRF-induced calcium fluorescence | inhibition, % at 11.8 µM | 350,000 compounds, 0.59% hits;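 active = inhibition of the ligand-induced calcium signal above about 50% at the single tested concentration, limit read from the data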
CRFBP-R2 agonist – agonists of human CRF-binding protein/CRF-R2 receptor complex; HEK293 CRF-R2/CRF-BP, calcium dye fluorescence (FLIPR); percent of saturating CRF peptide response; activation, % at 13.2 µM; 350,000 compounds, 0.46% hits;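 active = activation of at least 50%, plus an integration ratio under a set limit after plate pattern correction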
iPSC survival up – increases survival of single human iPS cells; hiPSC single-cell survival, ATPlite luminescence; 100% = ROCK inhibitor wells, 0% = DMSO; survival enhancement, % at 20 µM; AID 602274; 360,000 compounds, 0.044% hits; in the data active = survival enhancement above about 18%;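 note: cells exposed to compounds for 16 hours before the ATP read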
UCH37 inh – blocks the human deubiquitinase UCH37. Q9Y5K5. AID 588478. 330,000 compounds, 0.33% hits. purified proteasome/UCH37, Ub-AMC cleavage fluorescence. inhibition, % (test concentration not listed);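 active = mean inhibition over replicate wells above about 20%, limit read from the data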
Target sequence (Q9Y5K5 whole entry, looked up): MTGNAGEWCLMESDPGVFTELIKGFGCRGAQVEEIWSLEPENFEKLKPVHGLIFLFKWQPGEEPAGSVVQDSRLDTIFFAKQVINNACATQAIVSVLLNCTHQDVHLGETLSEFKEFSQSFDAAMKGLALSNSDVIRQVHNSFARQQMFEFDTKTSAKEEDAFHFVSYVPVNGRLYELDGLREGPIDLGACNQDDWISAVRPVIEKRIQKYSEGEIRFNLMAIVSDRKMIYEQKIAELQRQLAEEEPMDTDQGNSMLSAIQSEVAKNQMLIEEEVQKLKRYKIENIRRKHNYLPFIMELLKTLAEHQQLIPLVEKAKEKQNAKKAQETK
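Test system – human UCH37 enzyme supplied as purified proteasome complex · Incubation – 30 min preincubation with enzyme, 25 min cleavage at room temperature · Detection – AMC fluorescence from Ub-AMC cleavage, excitation 355 nm, emission 460 nm · Benchmarks – no-proteasome wells (full inhibition) and compound-free wells (no inhibition)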
Cardio protect – modulators protecting cardiomyocytes from myocardial damage | AID 588492 | protection from H2O2 cell death, % at 20 µM | 360,000 compounds, 0.63% hits | H9c2 cardiomyocytes, H2O2 injury protection, ATPLite, 2 h;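 active = compounds giving at least 50% protection of heart cells from peroxide-induced death in the single-dose screen, raw or plate-pattern-corrected value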
MIN6 prolif – inducers of beta-cell replication in MIN6 cells; MIN6 cells proliferation, ATPlite luminescence, 48 h; cells starved in 0.2% serum; 100% = growth in 10% serum; proliferation, % at 10 µM; 330,000 compounds, 0.29% hits; AID 2380;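 active = compounds whose signal lies at least 3.5 SD above the mean of all wells on their plate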
Numbers stand for hits; - = inactive; . = not tested or not shown; ! = a repeat was not active. Rows were chosen to be rich in hits. Some 2.1% of all compounds tested hit in one or more screens of this group.

SMILES	CRFBP-R2 block	CRFBP-R2 agonist	iPSC survival up	UCH37 inh	Cardio protect	MIN6 prolif
CC1(C)Cc2c(C#N)c(SCC(=O)c3ccccc3)nc(N3CCOCC3)c2CS1	-	-	20	-	-	-
C[C@H](CO)N1C[C@H](C)[C@@H](CN(C)C(=O)Nc2ccc(C(F)(F)F)cc2)Oc2c(NC(=O)Nc3ccc4c(c3)OCO4)cccc2C1=O	-	-	-	-	-	-
CCc1ccc(C(C)NC(=S)NC2CCCCC2)cc1 (stereo unspecified)	71	-	-	-	-	-
Cc1n[nH]c(=O)nc1NN=Cc1ccc(O)c([N+](=O)[O-])c1	.	.	.	21	.	.
Cc1onc(-c2ccccc2)c1C(=O)NNC(=S)NC(=O)c1ccc(Cl)cc1Cl	-	217.4	-	-	-	-
COc1ccccc1C1=Nn2c(nnc2C2CCCCC2)SC1	-	-	-	-	-	-
O=C(c1ccc(Br)o1)N1CCN(c2ccc3nnc(-c4ccccc4)n3n2)CC1	-	-	-	-	81	-
CCC1(c2ccc(F)cc2)NC(=O)N(CC(=O)c2cc(C)n(C3CC3)c2C)C1=O (stereo unspecified)	-	66	-	-	-	-
CC(C)(C)c1nnc(N/N=C/c2ccccc2O)n(N)c1=O	-	-	-	.	52	-
O=C(O)CC(C(=O)O)N1C(=O)/C(=C/c2ccc(-c3nc4ccccc4s3)o2)SC1=S (stereo unspecified)	53	-	-	-	-	-
CCOc1ccc(N(C)c2ccc(/C=C3/SC(=S)NC3=O)cc2)cc1	-	68	-	.	-	-
Cc1ccc(C(=O)OCC(=O)Nc2ccccc2)cc1NC(=O)c1ccco1	-	-	-	-	-	-
Cc1ccc(C(=O)Nc2cccc(C(F)(F)F)c2)cc1NC(=O)c1csc(-c2ccncc2)n1	-	-	-	-	55!	-
CCN1/C(=C/C=C/c2sc3ccccc3[n+]2CC)Sc2ccccc21	-	-	-	-	-	-
CCOc1ccc(/C=N/NC(=O)C(C)N(c2ccc(OC)cc2)S(C)(=O)=O)cc1OCC (stereo unspecified)	55	-	-	.	-	-
CCCOc1ccc(-c2c(C(=O)NN=Cc3ccccc3OCC)nnn2-c2nonc2N)cc1	.	.	.	-	.	.
NC(=S)NN=Cc1ccccc1OCCSc1ccc(Cl)cc1	.	.	.	-	.	.
Cc1cc(C)cc(NC(=O)CN2C(=O)NC(C)(c3ccccc3)C2=O)c1 (stereo unspecified)	-	-	-	-	-	-
COc1ccc(C=NNC(=O)c2ccc(-n3cnnn3)cc2)cc1	.	.	.	-	.	.
COc1ccc(NC(=O)CN(C)C(=O)C2=COCCO2)cc1	107	-	-	-	-	-
COc1ccc(C2CC(c3ccccc3C(F)(F)F)=NN2c2ccc(S(N)(=O)=O)cc2)cc1 (stereo unspecified)	59	-	-	-	-	.
O=C(NCc1ccccn1)C(=O)NN=Cc1ccccc1O	.	.	.	-	.	.
Cn1cc(C(=O)NN=Cc2c(O)ccc3ccccc23)ccc1=O	.	.	.	-	.	.
COc1ccc(C(=O)NN=C/C(C)=C/c2ccccc2)cc1OC	.	.	.	-	.	.
CC(C)(C)c1ccc(C(=O)Nn2cnnc2)cc1	-	-	-	-	-	-
SMILES	CRFBP-R2 block	CRFBP-R2 agonist	iPSC survival up	UCH37 inh	Cardio protect	MIN6 prolif
CC(=NNC(=O)C(N)=O)c1ccc(OC(F)F)cc1	.	.	.	-	.	.
CC(=O)Nc1ccc(NC(=O)C(C)OC(=O)c2cccc(S(=O)(=O)N3CCCCC3)c2)cc1 (stereo unspecified)	-	-	-	-	-	-
COc1ccccc1/C=C/C=C1\Oc2c(ccc(O)c2CN2CCN(CCO)CC2)C1=O	-	59	-	-	-	-
CCc1ccc(S(=O)(=O)N=C2C=C(Sc3ncn[nH]3)C(=O)c3ccccc32)cc1	.	.	.	80	.	.
CCc1cc(C)cc(OCCOc2ccccc2C=NNC(C)=O)c1	.	.	.	-	.	.
CCN(CC)C(=S)Sc1c(-c2ccccc2)c2cc(Cl)ccc2[nH]c1=O	-	71	-	-	-	-
O=C(/C=C/c1ccc2ccccc2n1)N1CCN(c2ccccc2)CC1	74.7	-	-	-	-	-
CC(CC(=O)Nc1cc(Cl)ccc1Cl)=NNC(=O)COc1cccc(C)c1	.	.	.	-	.	.
CC(=O)Nc1cc(C)nn1-c1nc2ccccc2s1	-	-	-	-	52	-
CCCOc1ccc(CCC(=O)NN=Cc2ccncc2)cc1	.	.	.	-	.	.
Cc1ccc(C=N/N=C2/NC(=O)C(CC(=O)Nc3ccccc3)S2)o1 (stereo unspecified)	.	.	.	-	.	.
O=C(Nc1ccc2nc(N3CCOCC3)sc2c1)c1cc2ccccc2o1	-	-	-	.	68.1	.
COc1cc(NC(=O)c2ccc(-c3cn[nH]c3)c3ccoc23)cc(OC)c1OC	.	.	-	.	66	.
COc1cc(/C=C2\SC(=S)N(C(C(=O)O)c3ccccc3)C2=O)ccc1O (stereo unspecified)	-	52.7	-	-	-	-
C=CCOc1ccc(C=Nn2nnnc2N)cc1OC	.	.	.	-	.	.
CCCN1C(=O)c2ccccc2NC1c1ccc(OC)c(CSc2ccccn2)c1 (stereo unspecified)	50	-	-	-	-	-
Cc1ccc(/C(O)=C2/C(=O)C(=O)N(CCN3CCOCC3)C2c2cccs2)cc1 (stereo unspecified)	-	-	-	23.8	-	-
O=S(=O)(c1ccccc1)N1CCN(Cc2cccc(Cl)c2)CC1	-	-	-	-	-	-
O=C1N/C(=N/N=C/c2ccc(F)cc2)SC1c1ccccc1 (stereo unspecified)	52	-	-	.	-	-
O=C(N/N=C/c1ccc(O)cc1O)NC12CC3CC(CC(C3)C1)C2	-	-	-	.	52	-
CC(=NNC(=O)Cc1ccc([N+](=O)[O-])cc1)c1cccnc1	.	.	.	-	.	.
CCNC(=S)NNC(=O)c1cccn(Cc2ccc(Cl)cc2Cl)c1=O	-	60.9	-	-	-	-
Cc1noc(C)c1CSCC(=O)Nc1cc(S(=O)(=O)N2CCOCC2)ccc1OCC(F)(F)F	-	-	-	-	-	-
C=CCOc1ccc2nc(NC(=O)OC)[nH]c2c1	-	-	-	-	-	-
N#CC(=NNc1ccc(S(=O)(=O)N2CCOCC2)cc1)C(N)=O	.	.	.	-	.	.
SMILES	CRFBP-R2 block	CRFBP-R2 agonist	iPSC survival up	UCH37 inh	Cardio protect	MIN6 prolif
CCOC1=C2[C@H](c3ccc(C)cc3)N(S(=O)(=O)c3ccc(C)cc3)C[C@H]2n2c(=O)n(-c3ccccc3)c(=O)n2C1	.	.	41	.	-	.
CN(C)S(=O)(=O)N1CCN(c2ccc([N+](=O)[O-])c(NC3CC3)c2)CC1	-	-	-	-	-	-
COc1ccc(C=NNC(=O)c2cccc(Br)c2)cc1CN1CCOCC1	.	.	.	-	.	.
Nc1nc(-c2ccc3c(c2)OCCO3)cs1	76	-	-	-	-	-
O=C(Nc1nnc(-c2ccco2)o1)c1ccc(Cl)cc1	-	-	-	-	-	-
Cc1cc(=O)[nH]c(NN=Cc2ccc(Cl)cc2Cl)n1	.	.	.	-	.	.
CC(=NO)c1ccn(S(=O)(=O)c2ccc(Cl)cc2)c1	.	.	.	-	.	.
Cc1cc(C(=O)N2CCN(c3ccc([N+](=O)[O-])cc3)CC2)co1	59.1	-	-	-	-	-
NC(=O)NC(=O)C[n+]1cccc(C=NO)c1	.	.	.	-	.	.
COc1ccc(N2C(=O)c3cccc4cccc(c34)C2=O)cc1	-	85	-	-	-	-
CC(C)CN1CCN(Cc2cccc3nccnc23)CC1CCO (stereo unspecified)	73.5	-	-	-	-	-
CC1=CC(=C2N=C(c3ccccc3)OC2=O)C=C(C)O1	-	-	-	-	-	-

Source: PubChem (several laboratories)
